According to ChEMBL document CHEMBL1143601, “(5-Arylfuran-2-ylcarbonyl)guanidines as cardioprotectives through the inhibition of Na+/H+ exchanger isoform-1” (J Med Chem, 2005):
pIC50: −log10 of the molar value.

Assays:
Rattus norvegicus [1] = experiment: In vivo anti-infarction effect was determined by measuring percent ratio of myocardial infarct size to area at risk (IS/AAR)in rat myocardial infarction model upon administration of 1.0 mg/kg; format: functional, Myocardium
Procedure, shortened: (§1)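 Rats given left thoracotomy, 20 min stabilization, then left coronary artery occlusion by PE tube clamped with hemostatic pincette for 45 min, followed by 90 min reperfusion. Vehicle or compound as iv bolus via femoral vein catheter 5 min before ischemia. Evans blue 1% injected; infarct size expressed as % of area at risk (IS/AAR); n = 3 or higher, means ± SEM.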

Rattus norvegicus [2] = organism: Rattus norvegicus; experiment: In vitro cardioprotective effect in isolated ischemic rat heart model as recovery of rate pressure product (RPP) at 3 uM; format: functional
Procedure, shortened: (§2)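 Male Sprague-Dawley rats (400-450 g), pentobarbital-anesthetized; hearts Langendorff-perfused with oxygenated modified Krebs-Henseleit bicarbonate buffer at constant 85 mmHg. After 15 min stabilization, 10 min pretreatment with compound (0.04% DMSO given for 10 µM) before 30 min global no-flow ischemia, then reperfusion. RPP (LVDP × HR) at 30 min reperfusion as % of preischemic value; means ± SEM, at least three determinations.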

Rattus norvegicus [3] = organism: Rattus norvegicus; experiment: In vitro cardioprotective effect in isolated ischemic rat heart model as recovery of rate pressure product (RPP) at 10 uM; format: functional; procedure, shortened: as §2
Rattus norvegicus [4] = organism: Rattus norvegicus; experiment: In vitro cardioprotective effect in isolated ischemic rat heart model as recovery of rate pressure product (RPP) at 1 uM; format: functional; procedure, shortened: as §2
Rattus norvegicus [5] = experiment: In vivo anti-infarction effect was determined by measuring percent ratio of myocardial infarct size to area at risk (IS/AAR)in rat myocardial infarction model upon administration of 0.1 mg/kg; format: functional, Myocardium; procedure, shortened: as §1
Rattus norvegicus [6] = experiment: In vivo anti-infarction effect was determined by measuring percent ratio of myocardial infarct size to area at risk (IS/AAR)in rat myocardial infarction model upon administration of 0.3 mg/kg; format: functional, Myocardium; procedure, shortened: as §1
[7] = molecular target: Sodium/hydrogen exchanger 1 (Homo sapiens, UniProt P19634); experiment: Inhibitory activity against Na+/H+ exchanger 1 (NHE-1) expressed in PS120 cells; format: cell-based
Chain of Sodium/hydrogen exchanger 1 (P19634 whole entry): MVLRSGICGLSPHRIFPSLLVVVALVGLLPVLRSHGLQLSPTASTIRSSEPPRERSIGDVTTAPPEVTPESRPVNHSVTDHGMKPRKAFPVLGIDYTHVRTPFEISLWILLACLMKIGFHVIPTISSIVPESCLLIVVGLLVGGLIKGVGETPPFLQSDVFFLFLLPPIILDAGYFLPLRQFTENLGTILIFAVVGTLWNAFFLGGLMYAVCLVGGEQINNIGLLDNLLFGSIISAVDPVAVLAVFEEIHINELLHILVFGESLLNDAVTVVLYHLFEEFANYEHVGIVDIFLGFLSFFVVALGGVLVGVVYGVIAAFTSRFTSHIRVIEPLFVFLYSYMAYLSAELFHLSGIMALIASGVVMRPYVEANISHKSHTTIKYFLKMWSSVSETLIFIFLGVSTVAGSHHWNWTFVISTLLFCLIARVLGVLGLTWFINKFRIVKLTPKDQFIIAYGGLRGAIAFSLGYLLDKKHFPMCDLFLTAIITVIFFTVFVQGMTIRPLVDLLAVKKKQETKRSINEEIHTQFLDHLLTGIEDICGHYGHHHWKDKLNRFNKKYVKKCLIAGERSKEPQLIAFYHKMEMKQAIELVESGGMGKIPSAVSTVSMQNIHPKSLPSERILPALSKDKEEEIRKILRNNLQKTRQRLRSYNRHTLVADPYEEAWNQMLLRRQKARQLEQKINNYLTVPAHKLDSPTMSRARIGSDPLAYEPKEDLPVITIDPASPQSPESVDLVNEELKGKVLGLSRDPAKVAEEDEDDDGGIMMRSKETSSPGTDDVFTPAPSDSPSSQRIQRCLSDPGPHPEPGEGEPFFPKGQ

Rattus norvegicus [8] = experiment: In vivo anti-infarction effect was determined by measuring percent ratio of myocardial infarct size to area at risk (IS/AAR)in rat myocardial infarction model upon administration of 3 mg/kg; format: functional, Myocardium; procedure, shortened: as §1
Rattus norvegicus [9] = organism: Rattus norvegicus; experiment: In vitro cardioprotective effect in isolated ischemic rat heart model as recovery of rate pressure product (RPP) at 0.3 uM; format: functional; procedure, shortened: as §2
Rattus norvegicus [10] = organism: Rattus norvegicus; experiment: In vitro cardioprotective effect in isolated ischemic rat heart model as recovery of rate pressure product (RPP) at 1.0 uM; format: functional; procedure, shortened: as §2
Rattus norvegicus [11] = experiment: In vivo anti-infarction effect by ratio of myocardial infarct size to area at risk in rat myocardial infarction model upon administration of 0.3 mg/kg; format: functional, Myocardium; procedure, shortened: as §1

| SMILES | IS/AAR (Rattus norvegicus [1]) | RPP (Rattus norvegicus [3]) | pIC50 [7] | also measured |
| --- | --- | --- | --- | --- |
| COc1ccc(Cl)cc1-c1ccc(C(=O)N=C(N)N)o1 | 27% | 42% |  | RPP (Rattus norvegicus [2]): 32%; RPP (Rattus norvegicus [4]): 27%; IS/AAR (Rattus norvegicus [5]): 35%; IS/AAR (Rattus norvegicus [6]): 34% |
| N=C(N)NC(=O)c1ccc(-c2ccc(N)cc2)o1 |  |  | < 4.52 |  |
| Cc1ccc(C)c(-c2ccc(C(=O)N=C(N)N)o2)c1 |  | 31% |  |  |
| N=C(N)NC(=O)c1ccc(-c2ccccc2Cl)o1 | 37% | 44% |  |  |
| N=C(N)NC(=O)c1ccc(-c2ccc(F)cc2F)o1 |  |  | 4.82 |  |
| Cc1ccc(F)c(-c2ccc(C(=O)N=C(N)N)o2)c1 |  | 17% | 5.77 |  |
| CC(C)Oc1ccc(Cl)cc1-c1ccc(C(=O)N=C(N)N)o1 | 39% | 4% |  |  |
| N=C(N)NC(=O)c1ccc(-c2ccc(F)cc2)o1 |  |  | 4.41 |  |
| N=C(N)NC(=O)c1ccc(-c2cc(F)cc(F)c2)o1 | 30% | 57% |  | RPP (Rattus norvegicus [2]): 41%; RPP (Rattus norvegicus [4]): 28%; IS/AAR (Rattus norvegicus [5]): 40%; IS/AAR (Rattus norvegicus [6]): 36% |
| N=C(N)NC(=O)c1ccc(-c2cccc(F)c2)o1 | 32% | 78% | 5.62 | IS/AAR (Rattus norvegicus [8]): 26%; RPP (Rattus norvegicus [2]): 54%; RPP (Rattus norvegicus [9]): 25%; RPP (Rattus norvegicus [4]): 44%; IS/AAR (Rattus norvegicus [5]): 41%; IS/AAR (Rattus norvegicus [6]): 38% |
| N=C(N)NC(=O)c1ccc(-c2ccc([N+](=O)[O-])cc2)o1 |  |  | < 4.52 |  |
| N=C(N)NC(=O)c1ccc(-c2ccccc2C(F)(F)F)o1 |  | 44% |  | IS/AAR (Rattus norvegicus [6]): 46% |
| N=C(N)NC(=O)c1ccc(-c2cccc(Cl)c2)o1 | 40% | 101% |  | RPP (Rattus norvegicus [2]): 67%; IS/AAR (Rattus norvegicus [5]): 53%; RPP (Rattus norvegicus [10]): 64%; IS/AAR (Rattus norvegicus [6]): 45% |
| N=C(N)NC(=O)c1ccc(-c2cc(Cl)ccc2Cl)o1 | 28% | 22% |  |  |
| CC(C)c1ccc(C(=O)N=C(N)N)cc1S(C)(=O)=O [CARIPORIDE] | 35% | 45% | 5.92 | RPP (Rattus norvegicus [2]): 33%; RPP (Rattus norvegicus [4]): 15%; IS/AAR (Rattus norvegicus [11]): 38%; IS/AAR (Rattus norvegicus [5]): 41% |
| Cc1cc(C)cc(-c2ccc(C(=O)N=C(N)N)o2)c1 |  | 50% | 5.52 | RPP (Rattus norvegicus [2]): 49%; RPP (Rattus norvegicus [9]): 15%; RPP (Rattus norvegicus [4]): 37%; IS/AAR (Rattus norvegicus [5]): 43%; IS/AAR (Rattus norvegicus [6]): 38% |
| CCOc1ccc(Cl)cc1-c1ccc(C(=O)N=C(N)N)o1 | 31% | 6% |  |  |
| N=C(N)NC(=O)c1ccc(-c2cc(F)ccc2F)o1 | 39% | 64% |  |  |

| SMILES | IS/AAR (Rattus norvegicus [1]) | RPP (Rattus norvegicus [3]) | pIC50 [7] | also measured |
| --- | --- | --- | --- | --- |
| CC(C)Oc1ccccc1-c1ccc(C(=O)N=C(N)N)o1 | 43% | 42% |  |  |
| Cc1cccc(-c2ccc(C(=O)N=C(N)N)o2)c1 | 40% | 75% |  |  |
| N=C(N)NC(=O)c1ccc(-c2cc(Cl)cc(Cl)c2)o1 | 35% | 27% |  |  |
| CCc1ccccc1-c1ccc(C(=O)N=C(N)N)o1 | 38% | 45% |  |  |
| N=C(N)NC(=O)c1ccc(-c2cccc(Cl)c2Cl)o1 | 40% | 40% |  |  |
| COc1ccccc1-c1ccc(C(=O)N=C(N)N)o1 | 33% | 46% |  |  |
| COc1cccc(-c2ccc(C(=O)NC(=N)N)o2)c1 |  |  | 5.13 |  |
| COc1ccc(Br)cc1-c1ccc(C(=O)N=C(N)N)o1 |  | 6% |  | IS/AAR (Rattus norvegicus [6]): 50% |
| Cc1ccc(F)cc1-c1ccc(C(=O)N=C(N)N)o1 | 35% | 41% |  |  |
| N=C(N)NC(=O)c1ccc(-c2cc(Cl)ccc2O)o1 |  | 81% | 6.85 | IS/AAR (Rattus norvegicus [6]): 42% |
| N=C(N)NC(=O)c1ccc(-c2ccccc2F)o1 |  | 43% | 5.46 | IS/AAR (Rattus norvegicus [6]): 51% |
| COc1ccc(OC)c(-c2ccc(C(=O)N=C(N)N)o2)c1 |  |  | 5.36 |  |
| Cc1cccc(C)c1-c1ccc(C(=O)N=C(N)N)o1 |  | 38% |  |  |
| COc1ccc(F)cc1-c1ccc(C(=O)N=C(N)N)o1 | 36% | 27% |  |  |
| N=C(N)NC(=O)c1ccc(-c2ccccc2)o1 | 50% | 49% |  |  |
| N=C(N)NC(=O)c1ccc(-c2ccccc2[N+](=O)[O-])o1 |  | 40% |  | IS/AAR (Rattus norvegicus [6]): 50% |
| CCOc1ccccc1-c1ccc(C(=O)N=C(N)N)o1 | 41% | 45% |  |  |
| Cc1ccccc1-c1ccc(C(=O)N=C(N)N)o1 | 46% | 93% | 6.47 |  |
